Measured values gathered from unrelated publications.
Compare with care: the assays were run in different laboratories.
Target: Phosphatidylinositol 4,5-bisphosphate 3-kinase catalytic subunit delta isoform (PIK3CD, Homo sapiens, UniProt O00329)
Residues used in one study (O00329 1-1044): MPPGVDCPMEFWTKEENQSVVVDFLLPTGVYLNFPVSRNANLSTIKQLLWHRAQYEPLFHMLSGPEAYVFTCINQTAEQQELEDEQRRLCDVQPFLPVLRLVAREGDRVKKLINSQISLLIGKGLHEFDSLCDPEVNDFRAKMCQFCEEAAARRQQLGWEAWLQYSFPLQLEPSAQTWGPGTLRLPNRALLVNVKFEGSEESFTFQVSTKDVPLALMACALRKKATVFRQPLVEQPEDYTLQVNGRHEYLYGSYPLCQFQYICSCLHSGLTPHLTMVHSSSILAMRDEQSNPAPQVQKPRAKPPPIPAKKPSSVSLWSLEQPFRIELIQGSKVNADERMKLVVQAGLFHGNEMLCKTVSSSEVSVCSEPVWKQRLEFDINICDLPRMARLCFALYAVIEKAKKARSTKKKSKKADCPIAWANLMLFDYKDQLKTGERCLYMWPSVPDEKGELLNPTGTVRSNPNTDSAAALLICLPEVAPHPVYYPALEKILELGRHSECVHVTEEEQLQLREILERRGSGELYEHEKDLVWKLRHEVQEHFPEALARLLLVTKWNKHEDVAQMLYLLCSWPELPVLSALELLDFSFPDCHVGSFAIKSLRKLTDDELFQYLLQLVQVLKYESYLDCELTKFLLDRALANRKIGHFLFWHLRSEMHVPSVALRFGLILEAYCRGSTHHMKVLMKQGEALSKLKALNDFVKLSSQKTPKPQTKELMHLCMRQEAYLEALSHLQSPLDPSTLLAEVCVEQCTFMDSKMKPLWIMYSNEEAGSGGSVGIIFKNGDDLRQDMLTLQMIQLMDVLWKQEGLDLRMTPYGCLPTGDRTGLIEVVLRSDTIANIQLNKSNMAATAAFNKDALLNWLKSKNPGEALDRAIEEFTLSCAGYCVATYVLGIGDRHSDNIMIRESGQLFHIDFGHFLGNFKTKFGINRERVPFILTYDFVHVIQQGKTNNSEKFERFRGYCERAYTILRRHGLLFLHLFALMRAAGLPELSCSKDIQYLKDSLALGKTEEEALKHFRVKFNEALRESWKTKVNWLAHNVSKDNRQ

SMILES	assay	conditions	remaining binding
C[C@@H]1CCN(c2nccc(-c3cnn4ncccc34)n2)C1	binding	1 µM	100%
c1cncc(-c2cccc(Nc3nccc(NC4CCCCC4)n3)c2)c1	binding, competition with immobilised ligand	10 µM	88%
O=C(c1ccc(Nc2nccc(-c3cc4ccccc4s3)n2)cc1)N1CCC(N2CCCC2)CC1	binding, competition with immobilised ligand	1 µM	41%
O=C(Nc1c[nH]nc1C(=O)NC1CCNCC1)c1cc(F)cc(F)c1	binding, competition with immobilised ligand	1 µM	100%
O=C(c1ccc(Nc2ncc(Cl)c(-c3ccc(Cl)s3)n2)cc1)N1CCC(N2CCCC2)CC1	binding, competition with immobilised ligand	1 µM	100%
c1cnn2ncc(-c3ccnc(N4CCC45COC5)n3)c2c1	binding	1 µM	69%
O=C1NC(c2ccccn2)Sc2ccccc21 (stereo not drawn)	cell-free assay, competition with immobilised ligand	1 µM	51%
O=C(c1ccc(Nc2ncc(Cl)c(-c3cc4ccccc4s3)n2)cc1)N1CCC(N2CCCC2)CC1	binding, competition with immobilised ligand	1 µM	71%
CNC(=O)[C@@H]1CC[C@@H](n2c(-c3ccc4cnccc4c3)nc3ccc(C(=O)NCc4cccc(C(N)=O)c4)cc32)C1	binding, competition with immobilised ligand	1 µM	100%
C[C@H](NC(=O)c1cnc2n1[C@](C)(Cc1ccc(C#N)cc1)C(=O)N2c1cc(Cl)c(F)c(Cl)c1)C(=O)NC1(c2ccccn2)CC1	cell-free assay, competition with immobilised ligand	1 µM	95%
N[C@H]1CCN(c2nccc(-c3cnn4ncccc34)n2)C1	binding	1 µM	100%
C=CC(=O)N1CCC(C(=O)NCC(=O)N2CCN(c3nc(-c4cnc(N)nc4C(F)F)nc(N4CCOCC4)n3)CC2)CC1	binding, competition with immobilised ligand	1 µM	19%
Nc1ncc2c(n1)-c1c([nH]c3ccc(C#CC4CC4)cc13)CCCC2	binding, competition with immobilised ligand	1 µM	70%
CCOCCn1cc(C(=O)Nc2ccc(-n3nc(-c4cccnc4)cc3C(F)(F)F)cn2)ccc1=O	cell-free assay, competition with immobilised ligand	1 µM	100%
CN(C)c1nccc(-c2cnn3ncccc23)n1	binding	1 µM	85%
Cc1cc(NC(=O)c2cccc(S(F)(F)(F)(F)F)c2)cc(-n2ccn3nc(-c4cccnc4)cc23)c1	cell-free assay, competition with immobilised ligand	1 µM	100%
CCN1CCN(Cc2ccc(C(=O)Nc3ccc(C)c(Oc4ccc5c(c4)CC(=O)N5)c3)cc2C(F)(F)F)CC1	binding, competition with immobilised ligand	1 µM	100%
CC1CCCN1c1nccc(-c2cnn3ncccc23)n1 (stereo not drawn)	binding	1 µM	100%
CN(c1ccnc(CNc2nc(Nc3ccc4c(c3)CC(=O)N4)ncc2C(F)(F)F)n1)S(C)(=O)=O	cell-free assay, competition with immobilised ligand	1 µM	77%
Cc1cnn2ncc(-c3ccnc(N(C)C)n3)c2c1	binding	1 µM	100%
CSc1cccnc1N1CCN(Cc2nc3ccccc3[nH]2)CC1	cell-free assay, competition with immobilised ligand	1 µM	100%
